Hits are enriched below; roughly 1.8% of the tested compounds scored in any of these assays.
MBD2 inh = blocks human MBD2 binding to methylated DNA; inhibition, % at 4.4 µM; TR-FRET, MBD2 binding to methylated oligonucleotide; actives 0.31% (n = 370,000); Q9UBB5; in the data active = inhibition above about 13%
LEDGF integ inh = blocks HIV-1 LEDGF/p75-dependent DNA integration; TR-FRET IN-LEDGF/p75 DNA integration, Eu/Cy5; inhibition, % at 3.7 µM; actives 0.64% (n = 370,000);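 active = inhibition above the screen-wide mean plus 3 SD, cut at about 13% in these data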;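 also: signal is the Cy5 over europium emission ratio at 671 and 618 nm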
TDP2 inh = blocks human TDP2 phosphodiesterase activity | O95551 | recombinant TDP2, T5PNP hydrolysis, p-nitrophenol absorbance 415 nm | inhibition, % at 12.8 µM | actives 0.34% (n = 370,000) | AID 720702;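 active = inhibition above the mean of all tested compounds plus 3 SD, set per campaign, cut at about 25% in these data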
Target sequence (O95551 whole entry, looked up): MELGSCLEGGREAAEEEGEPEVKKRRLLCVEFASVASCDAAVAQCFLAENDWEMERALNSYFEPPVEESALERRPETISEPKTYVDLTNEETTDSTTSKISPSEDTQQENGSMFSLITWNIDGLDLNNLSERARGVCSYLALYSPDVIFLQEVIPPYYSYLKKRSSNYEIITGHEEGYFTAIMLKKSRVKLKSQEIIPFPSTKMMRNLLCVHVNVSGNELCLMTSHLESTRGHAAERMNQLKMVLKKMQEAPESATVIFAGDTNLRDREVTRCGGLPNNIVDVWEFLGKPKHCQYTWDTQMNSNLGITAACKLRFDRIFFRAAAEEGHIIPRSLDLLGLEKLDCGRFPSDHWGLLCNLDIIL
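System – recombinant human TDP2 · Quantity – TDP2 enzyme at 120 nM final · Doses – single concentration, 12.8 µM nominal, with 1% DMSO · Incubation – 2 h at 37 °C · Measured by – epi absorbance of p-nitrophenol freed from T5PNP by hydrolysis · Read-out – % inhibition relative to enzyme-containing and enzyme-free wells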
core dimer inh = blocks dimerization of HCV core protein; inhibition, % at 5 µM; TR-FRET GST/Flag-core106 dimerization, 1536-well; actives 0.33% (n = 300,000);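 active = inhibition above the mean of all tested compounds plus 3 SD, set per screening campaign, cut at about 45% in these data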
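Test system: GST/Flag-tagged HCV core106 proteins; Medium: KF-containing HEPES buffer, pH 7.45, DTT, CHAPS, BSA; Times: compound-protein-antibody incubation 4 h at 22.5 °C; Detection: TR-FRET 671 and 617 nm emission; Benchmarks: wells lacking GST-core106 and wells with excess unlabelled core106.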
UHRF1 MBD2 ctr = UHRF1 methyl-DNA binding inhibition; actives 0.75% (n = 370,000); UHRF1 binding to methylated oligo, TR-FRET; Q96T88; inhibition, % at 4.4 µM; in the data active = inhibition above about 21%;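 also: UHRF1 SRA domain binding a hemimethylated CpG hairpin DNA probe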
TDP2 inh conf = human TDP2 inhibition, confirmation. shares compounds with TDP2 inh. recombinant human TDP2, absorbance read-out. inhibition, % at 12.8 µM. actives 22% (n = 1,100). AID 743263; in the data active = inhibition above about 25%
Numbers stand for hits.

For O=C(OCc1nnc(-c2ccccc2)o1)c1ccc([N+](=O)[O-])s1 the results were MBD2 inh inactive, LEDGF integ inh inactive, TDP2 inh 32, UHRF1 MBD2 ctr inactive and TDP2 inh conf 37.
Screening COc1cccc(/C=C2\CC3(OC(=O)c4cccc(F)c4)CCCN2C3)c1 (configuration not stated) returned MBD2 inh inactive, LEDGF integ inh inactive, TDP2 inh inactive and UHRF1 MBD2 ctr inactive.
For Cc1ccccc1C(=O)NNC(=S)NC(=O)c1ccc(Cl)cc1Cl the results were MBD2 inh inactive, LEDGF integ inh inactive, TDP2 inh inactive, core dimer inh inactive and UHRF1 MBD2 ctr inactive.
`Cc1ccc(/C=C/C(=O)Nc2nccs2)o1` gave MBD2 inh inactive, LEDGF integ inh inactive, TDP2 inh 26, core dimer inh inactive, UHRF1 MBD2 ctr inactive and TDP2 inh conf inactive.
`S=C(NCCCN1CCOCC1)Nc1ccc(Cl)cc1` gave MBD2 inh inactive, LEDGF integ inh inactive, TDP2 inh inactive, core dimer inh inactive and UHRF1 MBD2 ctr inactive.
COC(=O)[C@]12C[C@H](CC(=O)NCc3ccc(OC)c(OC)c3)C(=O)N(Cc3cccc4ccccc34)C1=C[C@H](C(C)(C)C)O[C@@H]2C was read as MBD2 inh inactive, LEDGF integ inh inactive, TDP2 inh inactive and UHRF1 MBD2 ctr inactive.
Cc1cc(NS(=O)(=O)C2CCN(C(=O)Cc3ccc(Cl)c(Cl)c3)CC2)no1 was read as MBD2 inh inactive, LEDGF integ inh inactive, TDP2 inh inactive and UHRF1 MBD2 ctr inactive.
`Cc1c(Cl)cnc(NC(=O)COC(=O)c2ccc([N+](=O)[O-])s2)c1Cl` gave MBD2 inh inactive, LEDGF integ inh inactive, TDP2 inh 37, core dimer inh inactive, UHRF1 MBD2 ctr inactive and TDP2 inh conf inactive.
COC(=O)COc1ccc2c(=O)c(-c3ccccc3OC)coc2c1 was read as MBD2 inh inactive, LEDGF integ inh inactive, TDP2 inh inactive, core dimer inh inactive and UHRF1 MBD2 ctr inactive.
For Cc1ccccc1NC1=C/C(=N\S(=O)(=O)c2cccs2)c2ccccc2C1=O the results were MBD2 inh inactive, LEDGF integ inh 47, TDP2 inh 62, core dimer inh inactive, UHRF1 MBD2 ctr inactive and TDP2 inh conf 75.
Screening Cc1cccc(C(=O)NC2C(=O)NNC2c2ccc(Cl)cc2)c1 (configuration not stated) returned MBD2 inh inactive, LEDGF integ inh inactive, TDP2 inh 30, core dimer inh inactive, UHRF1 MBD2 ctr inactive and TDP2 inh conf inactive.
Screening O=C(COC(=O)c1cc2ccccc2cc1O)Nc1ccccc1F returned MBD2 inh inactive, LEDGF integ inh inactive, TDP2 inh inactive and UHRF1 MBD2 ctr inactive.
C=CCN(C)CC#Cc1ccc(OC)cc1 was read as MBD2 inh inactive, LEDGF integ inh inactive, TDP2 inh inactive and UHRF1 MBD2 ctr inactive.
`Cc1cc(C)nc(N2CCN(C(=O)CSc3nc4ccccc4nc3N3CC(C)OC(C)C3)CC2)n1` (configuration not stated) gave MBD2 inh inactive, LEDGF integ inh inactive, TDP2 inh inactive and UHRF1 MBD2 ctr inactive.
For CN(C)CCNc1ccc2ncn3c4ccc(O)cc4c(=O)c1c23 the results were MBD2 inh inactive, LEDGF integ inh inactive, TDP2 inh 31, UHRF1 MBD2 ctr inactive and TDP2 inh conf inactive.
Screening O=C(CCCCN1CCCCC1)c1ccccc1 returned MBD2 inh inactive, LEDGF integ inh inactive, TDP2 inh inactive, core dimer inh inactive and UHRF1 MBD2 ctr inactive.
Screening COc1ccc(Cn2cc(COC(=O)NCCc3c[nH]c4ccccc34)nn2)cc1 returned MBD2 inh inactive, LEDGF integ inh inactive, TDP2 inh inactive and UHRF1 MBD2 ctr inactive.
`Cc1ccccc1OCCC(=O)OCC(=O)c1c(N)n(CC(C)C)c(=O)n(C)c1=O` gave MBD2 inh inactive, LEDGF integ inh inactive, TDP2 inh 29, core dimer inh inactive, UHRF1 MBD2 ctr inactive and TDP2 inh conf inactive.
COC(=O)[C@]12C[C@H](CC(=O)N3CCC(c4ccccc4)CC3)C(=O)N(Cc3ccc(Cl)cc3Cl)C1=C[C@H](C(C)(C)C)O[C@@H]2C was read as MBD2 inh inactive, LEDGF integ inh inactive, TDP2 inh inactive and UHRF1 MBD2 ctr inactive.
For Cc1ccc(OCCOc2cccc3ccc(C)nc23)c([N+](=O)[O-])c1 the results were MBD2 inh inactive, LEDGF integ inh inactive, TDP2 inh 25, core dimer inh inactive, UHRF1 MBD2 ctr inactive and TDP2 inh conf inactive.
Screening CC1=C(C(=O)OCC(C)C)C2(O)C(=O)c3ccccc3C2(O)N1 (configuration not stated) returned MBD2 inh inactive, LEDGF integ inh inactive, TDP2 inh 47, core dimer inh inactive, UHRF1 MBD2 ctr inactive and TDP2 inh conf inactive.
For COC(=O)C1=C(C)N(Cc2ccc(C(F)(F)F)cc2)C(=NCc2ccccc2C(F)(F)F)NC1c1cccc(Cl)c1 (configuration not stated) the results were MBD2 inh inactive, LEDGF integ inh inactive, TDP2 inh inactive and UHRF1 MBD2 ctr inactive.
`C=CCOC(=O)C1=C(C)NC2(O)c3ccccc3C(=O)C12O` (configuration not stated) gave MBD2 inh inactive, LEDGF integ inh inactive, TDP2 inh 43, core dimer inh inactive, UHRF1 MBD2 ctr inactive and TDP2 inh conf inactive.
Screening O=C(COC(=O)c1ccc([N+](=O)[O-])s1)Nc1ccc(F)cc1 returned MBD2 inh inactive, LEDGF integ inh inactive, TDP2 inh 47, UHRF1 MBD2 ctr inactive and TDP2 inh conf 31.
For COc1cccc2sc3ccc(NCCC4CCCN4C)cc3c(=O)c12 (configuration not stated) the results were MBD2 inh inactive, LEDGF integ inh inactive, TDP2 inh inactive, core dimer inh inactive and UHRF1 MBD2 ctr inactive.
CCOc1ccc(NC(=O)CNC(=O)c2ccc(OC)cc2)cc1 was read as MBD2 inh inactive, LEDGF integ inh inactive, TDP2 inh inactive, core dimer inh inactive and UHRF1 MBD2 ctr inactive.
For CCNc1nc(NCC)n2c(SCC(=O)Nc3cc(Cl)ccc3OC)nnc2n1 the results were MBD2 inh inactive, LEDGF integ inh inactive, TDP2 inh 25, core dimer inh inactive, UHRF1 MBD2 ctr inactive and TDP2 inh conf inactive.
Screening CCS(=O)(=O)C1=NN2C(=N)/C(=C\c3ccc(OC(=O)c4ccco4)c(Br)c3)C(=O)N=C2S1 returned core dimer inh inactive.
Screening CCC(CO)Nc1cccc2c1S(=O)(=O)N(Cc1cn(Cc3ccc(F)cc3)nn1)Cc1ccccc1O2 (configuration not stated) returned MBD2 inh inactive, LEDGF integ inh inactive, TDP2 inh inactive and UHRF1 MBD2 ctr inactive.
Screening O=C(COC(=O)c1ccc([N+](=O)[O-])s1)Nc1ccccc1 returned MBD2 inh inactive, LEDGF integ inh inactive, TDP2 inh 50, core dimer inh inactive, UHRF1 MBD2 ctr inactive and TDP2 inh conf inactive.

Screening data deposited in PubChem BioAssay by The Scripps Research Institute Molecular Screening Center.
